Structures are written as SMILES.

The values that follow come from ChEMBL document CHEMBL1155278, “3,4-Diaryl-isoxazoles and -imidazoles as potent dual inhibitors of p38alpha mitogen activated protein kinase and casein kinase 1delta” (J Med Chem, 2009).

Assay [1] has as its target Calcium/calmodulin-dependent protein kinase kinase 1 (Homo sapiens) (UniProt Q8N5S9). Description: Inhibition of CAMKKalpha assessed as residual activity at 10 uM by Cherenkov counting relative to control. Put shortly: (§1)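 Single-point profiling at 10 µM in a panel of 78 protein kinases. Kinase activity is expressed as a percentage relative to control assays without compound.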

Assay [2] addresses Serine/threonine-protein kinase pim-1 (Homo sapiens) (UniProt P11309). The experiment in a line: Inhibition of PIM1 assessed as residual activity at 10 uM by Cherenkov counting relative to control in presence of 20 uM ATP.
Assay [3] deals with Fibroblast growth factor receptor 1 (Homo sapiens) (UniProt P11362). Description: Inhibition of FGFR1 assessed as residual activity at 10 uM by Cherenkov counting relative to control in presence of 20 uM ATP. In a few lines:
as §1

In assay [4] the target is T1, Inhibitor of nuclear factor kappa-B kinase subunit epsilon (Homo sapiens) (UniProt Q14164).
T1 sequence (whole entry): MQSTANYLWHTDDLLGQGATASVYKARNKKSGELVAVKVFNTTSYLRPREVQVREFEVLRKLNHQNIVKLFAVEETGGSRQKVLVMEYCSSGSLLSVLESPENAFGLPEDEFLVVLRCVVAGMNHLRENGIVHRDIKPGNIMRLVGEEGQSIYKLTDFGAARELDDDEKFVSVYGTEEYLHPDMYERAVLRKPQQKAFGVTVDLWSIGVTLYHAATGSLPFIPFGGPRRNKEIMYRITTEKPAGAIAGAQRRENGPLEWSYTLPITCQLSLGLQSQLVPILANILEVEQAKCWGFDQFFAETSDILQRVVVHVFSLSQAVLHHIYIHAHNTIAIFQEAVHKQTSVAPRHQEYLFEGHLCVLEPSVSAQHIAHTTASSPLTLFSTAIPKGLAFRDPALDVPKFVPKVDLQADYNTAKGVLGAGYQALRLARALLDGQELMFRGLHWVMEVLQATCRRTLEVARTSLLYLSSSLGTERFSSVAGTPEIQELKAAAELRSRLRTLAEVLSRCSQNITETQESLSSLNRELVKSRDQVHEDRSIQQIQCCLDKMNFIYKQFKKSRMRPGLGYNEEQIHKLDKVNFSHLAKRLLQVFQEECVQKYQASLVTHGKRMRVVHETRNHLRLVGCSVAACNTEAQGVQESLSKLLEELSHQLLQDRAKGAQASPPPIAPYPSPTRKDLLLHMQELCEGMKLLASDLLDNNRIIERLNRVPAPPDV
The experiment in a line: Inhibition of IKKepsilon assessed as residual activity at 0.1 uM by Cherenkov counting relative to control in presence of 50 uM ATP. In a few lines:
(§2)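 Single-concentration screen at 0.1 µM across a panel of 76 protein kinases. Each kinase was run at an ATP concentration approximating its ATP Km. Results are % mean residual activity versus control assays without compound (n = 3 ± SD).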

For assay [5], the target named is Mitogen-activated protein kinase 9 (Homo sapiens) (UniProt P45984). Description: Inhibition of JNK2 at 0.1 uM by Cherenkov counting in presence of 20 uM ATP. Put shortly: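 Single-concentration selectivity screen at 0.1 μM against a panel of 76 protein kinases. Each kinase was run at an ATP level approximating its Km for ATP. Output is mean residual activity as % of the control assay without compound, n = 3 ± SD.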
Chain of Mitogen-activated protein kinase 9 (Homo sapiens) (P45984 whole entry, looked up): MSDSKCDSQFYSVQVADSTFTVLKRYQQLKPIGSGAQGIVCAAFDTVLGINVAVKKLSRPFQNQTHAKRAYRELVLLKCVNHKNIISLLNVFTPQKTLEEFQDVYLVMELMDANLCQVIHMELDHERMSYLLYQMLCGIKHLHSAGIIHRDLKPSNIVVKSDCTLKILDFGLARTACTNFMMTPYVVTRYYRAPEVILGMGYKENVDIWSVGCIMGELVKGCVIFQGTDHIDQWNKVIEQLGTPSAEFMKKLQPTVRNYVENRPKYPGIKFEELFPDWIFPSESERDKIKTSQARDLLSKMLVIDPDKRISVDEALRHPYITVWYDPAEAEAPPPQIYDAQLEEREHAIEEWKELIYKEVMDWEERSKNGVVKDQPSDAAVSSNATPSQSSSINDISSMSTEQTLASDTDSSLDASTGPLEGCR

The target in assay [6] is Mitogen-activated protein kinase 1 (Homo sapiens) (UniProt P28482). Description: Inhibition of ERK2 assessed as residual activity at 0.1 uM by Cherenkov counting relative to control. Put shortly: as §2
Chain of Mitogen-activated protein kinase 1 (Homo sapiens) (P28482 whole entry): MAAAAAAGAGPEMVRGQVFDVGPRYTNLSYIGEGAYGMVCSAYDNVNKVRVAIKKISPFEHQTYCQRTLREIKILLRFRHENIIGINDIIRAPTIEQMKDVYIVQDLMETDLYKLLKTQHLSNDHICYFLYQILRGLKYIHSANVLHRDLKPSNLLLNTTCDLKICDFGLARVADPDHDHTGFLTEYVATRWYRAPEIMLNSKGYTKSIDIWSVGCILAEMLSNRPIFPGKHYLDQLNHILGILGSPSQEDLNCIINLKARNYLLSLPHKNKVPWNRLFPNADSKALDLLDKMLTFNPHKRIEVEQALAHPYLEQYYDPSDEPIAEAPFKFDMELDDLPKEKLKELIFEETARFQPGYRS
For assay [7], the target named is T2, Serine/threonine-protein kinase Chk1 (Homo sapiens) (UniProt O14757).
T2 sequence (whole entry): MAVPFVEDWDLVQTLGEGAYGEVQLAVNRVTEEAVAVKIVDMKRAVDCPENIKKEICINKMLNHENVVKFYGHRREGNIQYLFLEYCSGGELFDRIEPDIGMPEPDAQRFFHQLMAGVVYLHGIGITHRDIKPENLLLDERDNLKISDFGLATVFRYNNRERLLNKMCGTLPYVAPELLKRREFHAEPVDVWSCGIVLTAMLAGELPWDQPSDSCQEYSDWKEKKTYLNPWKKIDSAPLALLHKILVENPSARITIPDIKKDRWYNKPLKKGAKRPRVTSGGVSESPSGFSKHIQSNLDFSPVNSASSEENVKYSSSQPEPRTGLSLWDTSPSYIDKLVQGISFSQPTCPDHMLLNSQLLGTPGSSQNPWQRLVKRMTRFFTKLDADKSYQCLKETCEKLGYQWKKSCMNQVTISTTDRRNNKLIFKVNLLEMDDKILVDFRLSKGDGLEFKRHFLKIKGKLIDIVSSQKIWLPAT
Description: Inhibition of CHK1 assessed as residual activity at 0.1 uM by Cherenkov counting relative to control in presence of 20 uM ATP. In a few lines: as §2

In assay [8] the target is Fibroblast growth factor receptor 1 (Homo sapiens) (UniProt P11362). The experiment in a line: Inhibition of FGFR1 assessed as residual activity at 0.1 uM by Cherenkov counting relative to control in presence of 20 uM ATP. Put shortly:
as §2

Chain of Fibroblast growth factor receptor 1 (Homo sapiens) (P11362 22-822 limits assumed): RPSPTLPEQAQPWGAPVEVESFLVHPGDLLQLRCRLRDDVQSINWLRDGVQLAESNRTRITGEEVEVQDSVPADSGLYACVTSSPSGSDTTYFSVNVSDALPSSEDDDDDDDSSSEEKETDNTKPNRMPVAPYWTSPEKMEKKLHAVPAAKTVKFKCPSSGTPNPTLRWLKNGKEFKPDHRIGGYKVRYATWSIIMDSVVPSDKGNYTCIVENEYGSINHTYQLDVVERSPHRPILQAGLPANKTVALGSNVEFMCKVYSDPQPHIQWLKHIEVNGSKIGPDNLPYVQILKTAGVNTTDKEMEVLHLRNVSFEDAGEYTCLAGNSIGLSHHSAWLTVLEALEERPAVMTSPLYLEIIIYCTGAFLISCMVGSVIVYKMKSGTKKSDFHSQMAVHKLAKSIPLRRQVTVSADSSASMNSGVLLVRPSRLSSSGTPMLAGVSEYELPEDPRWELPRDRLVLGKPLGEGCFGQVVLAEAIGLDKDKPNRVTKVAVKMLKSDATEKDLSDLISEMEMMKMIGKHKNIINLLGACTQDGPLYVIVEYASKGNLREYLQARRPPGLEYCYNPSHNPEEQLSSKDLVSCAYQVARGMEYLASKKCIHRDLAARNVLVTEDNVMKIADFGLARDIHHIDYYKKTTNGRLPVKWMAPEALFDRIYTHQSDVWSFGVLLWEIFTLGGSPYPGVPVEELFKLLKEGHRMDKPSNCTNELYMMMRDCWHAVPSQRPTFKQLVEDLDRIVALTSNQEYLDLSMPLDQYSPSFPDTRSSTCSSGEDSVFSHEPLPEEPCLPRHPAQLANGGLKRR
Chain of Serine/threonine-protein kinase pim-1 (Homo sapiens) (P11309 whole entry, looked up): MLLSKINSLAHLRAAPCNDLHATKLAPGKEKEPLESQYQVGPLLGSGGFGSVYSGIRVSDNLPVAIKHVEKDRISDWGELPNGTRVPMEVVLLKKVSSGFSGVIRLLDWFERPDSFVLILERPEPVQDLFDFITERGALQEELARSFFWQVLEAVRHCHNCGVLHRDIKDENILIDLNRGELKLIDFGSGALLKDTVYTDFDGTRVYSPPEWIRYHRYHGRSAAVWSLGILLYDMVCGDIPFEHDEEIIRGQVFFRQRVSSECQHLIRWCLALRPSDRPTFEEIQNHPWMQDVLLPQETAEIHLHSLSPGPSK
Chain of Calcium/calmodulin-dependent protein kinase kinase 1 (Homo sapiens) (Q8N5S9 whole entry, looked up): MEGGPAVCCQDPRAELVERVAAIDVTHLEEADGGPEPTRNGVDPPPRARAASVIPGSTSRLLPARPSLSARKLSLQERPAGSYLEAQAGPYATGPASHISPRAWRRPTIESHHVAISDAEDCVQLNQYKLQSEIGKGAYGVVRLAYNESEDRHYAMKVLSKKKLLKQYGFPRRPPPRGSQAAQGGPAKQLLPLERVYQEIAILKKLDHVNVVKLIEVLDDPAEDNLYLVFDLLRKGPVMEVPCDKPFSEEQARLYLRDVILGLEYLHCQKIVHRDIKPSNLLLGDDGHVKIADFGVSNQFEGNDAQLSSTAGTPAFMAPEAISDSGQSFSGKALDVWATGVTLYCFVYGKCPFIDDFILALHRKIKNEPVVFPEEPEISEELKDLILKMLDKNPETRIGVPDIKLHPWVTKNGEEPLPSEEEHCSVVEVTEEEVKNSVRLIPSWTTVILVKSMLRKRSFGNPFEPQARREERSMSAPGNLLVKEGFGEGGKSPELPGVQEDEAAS

For the compound `CC(C)c1noc(-c2ccc(F)cc2)c1-c1ccncc1`, the Activity in assay [1] was 103%; in assay [2], 89%; in assay [3] it was 95%.

In the case of `CC(C)c1onc(-c2ccc(F)cc2)c1-c1ccncc1`, the Activity in assay [1] turned out to be 91%; in assay [2], 100%; in assay [3] it was 81%.

As for `COc1ccc(/C=C/C(=O)Nc2cc(-c3[nH]c([S+](C)[O-])nc3-c3ccc(F)cc3)ccn2)c(OC)c1` (stereo unspecified), the Activity in assay [4] was determined as 90%; in assay [6] it was 93%; in assay [7], 88%; in assay [8], 50%. Further, the inhibition in assay [5] stood at 88%.

Consider `COc1ccc(/C=C/C(=O)Nc2cc(-c3[nH]c(SC)nc3-c3ccc(F)cc3)ccn2)c(OC)c1`, for which the Activity amounted to 97% in assay [4], 91% in assay [6], 80% in assay [7] and 50% in assay [8]. In addition, the inhibition in assay [5] is 69%.
